{
  "source": "paper PMC5357606",
  "about": "(Journal of the American Chemical Society, 2017)",
  "key": {"InhA [1]": {"target": "T1, InhA (Mycobacterium tuberculosis, UniProt P9WGR1)", "T1 sequence (P9WGR1 whole entry, looked up)": "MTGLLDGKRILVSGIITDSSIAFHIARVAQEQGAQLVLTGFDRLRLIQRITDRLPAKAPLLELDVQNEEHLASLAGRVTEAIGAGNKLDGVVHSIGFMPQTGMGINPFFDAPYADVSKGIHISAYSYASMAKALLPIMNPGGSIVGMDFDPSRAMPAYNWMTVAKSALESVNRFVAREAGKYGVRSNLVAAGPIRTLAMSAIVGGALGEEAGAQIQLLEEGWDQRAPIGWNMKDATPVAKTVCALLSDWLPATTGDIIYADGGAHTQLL", "test": "[32P]-NAD+ direct dissociation kinetics", "assay_type": "binding", "settings": "32P-NAD+ direct dissociation method", "in_short": "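InhA expressed in E. coli BL21(DE3) pLysS and purified by Ni2+-NTA and size exclusion. Ternary complex formed with 15 μM InhA, 20 μM NAD+ plus [32P]-NAD+, and 200 μM inhibitor in 30 mM PIPES pH 6.8, 150 mM NaCl, 1 mM EDTA. Spin column removed free ligand; rapid dilution into buffer started dissociation. Timed aliquots ultrafiltered (10 kDa). Run at 20 °C, or 25 °C for two compounds. kon,overall from koff via Equation 5.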"}, "M. tuberculosis": {"tested_on": "M. tuberculosis", "test": "MIC determination, microplate Alamar Blue assay", "assay_type": "cell-based", "settings": "37 °C, 6 days + 24 h"}, "InhA [2]": {"target": "T1, InhA", "test": "Progress curve analysis of InhA inhibition", "assay_type": "biochemical", "settings": "for kon, overall: (k5+k6)/Ki^app; for k5: EI to EI*; for k6: EI* to EI; for tR: residence time from progress curve analysis"}, "InhA [3]": {"target": "T1, InhA", "test": "Second-harmonic generation", "assay_type": "binding", "settings": "10 μM compound"}, "[4]": {"settings": "20 °C, calculated from Ki^app, Ki^*app, k6"}, "[5]": {"settings": "read-out: Ki^*app, 20 °C, final EI* complex"}, "[6]": {"settings": "read-out: Ki^app, 20 °C, initial EI complex"}},
  "note": "Read-outs that look alike come from different tables or passages of the source.",
  "data": [
    {"compound": "CCCCCCc1ccc(Oc2ccccc2C)c(O)c1", "note": "[PT70]", "values": [
      {"measurement": "tR direct dissociation", "setting": "InhA [1]; 20 °C", "value": "40 ± 4", "unit": "min"},
      {"measurement": "MIC", "setting": "M. tuberculosis", "value": 3.13, "unit": "µg/mL"},
      {"measurement": "kon, overall", "setting": "InhA [2]; 20 °C", "value": 20000, "unit": "M⁻¹ s⁻¹"},
      {"measurement": "k5", "setting": "InhA [2]; [4]", "value": 0.23, "unit": "min⁻¹"},
      {"measurement": "k6", "setting": "InhA [2]; 20 °C", "value": "0.036 ± 0.010", "unit": "min⁻¹"},
      {"measurement": "tR", "setting": "InhA [2]; 20 °C", "value": "30 ± 7", "unit": "min"},
      {"measurement": "Ki", "setting": "InhA [2]; [5]", "value": "29 ± 4", "unit": "nM"},
      {"measurement": "Ki", "setting": "InhA [2]; [6]", "value": "210 ± 34", "unit": "nM"}
    ]},
    {"compound": "CCCCCCc1ccc(Oc2ccccc2Cl)c(O)c1", "note": "[PT91]", "values": [
      {"measurement": "tR direct dissociation", "setting": "InhA [1]; 20 °C", "value": "148 ± 13", "unit": "min"},
      {"measurement": "MIC", "setting": "M. tuberculosis", "value": 1.56, "unit": "µg/mL"},
      {"measurement": "kon, overall", "setting": "InhA [2]; 20 °C", "value": 41700, "unit": "M⁻¹ s⁻¹"},
      {"measurement": "k5", "setting": "InhA [2]; [4]", "value": 0.12, "unit": "min⁻¹"},
      {"measurement": "k6", "setting": "InhA [2]; 20 °C", "value": "0.013 ± 0.005", "unit": "min⁻¹"},
      {"measurement": "tR", "setting": "InhA [2]; 20 °C", "value": "90 ± 37", "unit": "min"},
      {"measurement": "Ki", "setting": "InhA [2]; [5]", "value": "5 ± 2", "unit": "nM"},
      {"measurement": "Ki", "setting": "InhA [2]; [6]", "value": "52 ± 25", "unit": "nM"}
    ]},
    {"compound": "CCCCCCc1ccc(Oc2ccccc2F)c(O)c1", "note": "[PT113]", "values": [
      {"measurement": "tR direct dissociation", "setting": "InhA [1]; 20 °C", "value": "31 ± 5", "unit": "min"},
      {"measurement": "k5", "setting": "InhA [2]; [4]", "value": 0.18, "unit": "min⁻¹"},
      {"measurement": "k6", "setting": "InhA [2]; 20 °C", "value": "0.026 ± 0.004", "unit": "min⁻¹"},
      {"measurement": "tR", "setting": "InhA [2]; 20 °C", "value": "38 ± 5", "unit": "min"},
      {"measurement": "Ki", "setting": "InhA [2]; Ki^*app, 20 °C, final EI* complex", "value": "27 ± 1", "unit": "nM"},
      {"measurement": "Ki", "setting": "InhA [2]; Ki^app, 20 °C, initial EI complex", "value": "220 ± 6", "unit": "nM"},
      {"measurement": "kon", "setting": "InhA [2]; read-out: kon, overall", "value": 16000, "unit": "M⁻¹ s⁻¹"}
    ]},
    {"compound": "CCCCCCc1ccc(Oc2ccccc2C#N)c(O)c1", "note": "[PT119]", "values": [
      {"measurement": "tR direct dissociation", "setting": "InhA [1]; 20 °C", "value": "47 ± 4", "unit": "min"},
      {"measurement": "time course of SHG conformational change", "setting": "InhA [3]; 30-min time course", "value": "require a longer time to reach a plateau compared to PT155"},
      {"measurement": "increase in SHG intensity", "setting": "InhA [3]; 30 min after addition, His-tagged InhA, N = 4, mean ± SE", "value": "13.1± 0.8", "unit": "%"},
      {"measurement": "MIC", "setting": "M. tuberculosis", "value": 2.5, "unit": "µg/mL"},
      {"measurement": "kon, overall", "setting": "InhA [2]; 20 °C", "value": 8330, "unit": "M⁻¹ s⁻¹"},
      {"measurement": "k5", "setting": "InhA [2]; [4]", "value": 5.0, "unit": "min⁻¹"},
      {"measurement": "k6", "setting": "InhA [2]; 20 °C", "value": "0.020 ± 0.0040", "unit": "min⁻¹"},
      {"measurement": "tR", "setting": "InhA [2]; 20 °C", "value": "50 ± 0.4", "unit": "min"},
      {"measurement": "Ki", "setting": "InhA [2]; [5]", "value": "40 ± 1", "unit": "nM"},
      {"measurement": "Ki", "setting": "InhA [2]; [6]", "value": "10000 ± 2000", "unit": "nM"}
    ]},
    {"compound": "Cc1ccccc1Oc1ccc(Cn2cc(-c3ccccc3)nn2)cc1O", "note": "[PT163]", "values": [
      {"measurement": "tR direct dissociation", "setting": "InhA [1]; 25 °C", "value": "114 ± 18", "unit": "min"},
      {"measurement": "k5", "setting": "InhA [2]; 25 °C, calculated", "value": 3.20, "unit": "min⁻¹"},
      {"measurement": "k6", "setting": "InhA [2]; 25 °C", "value": "0.0092 ± 0.002", "unit": "min⁻¹"},
      {"measurement": "tR", "setting": "InhA [2]; 25 °C", "value": "113 ± 28", "unit": "min"}
    ]}
  ]
}
